# Experimental data published in PMC9685603 (ACS Omega, 2022).
# Entries after “also recorded” stand apart in the source; their conditions may differ.
# Test system: HEK 293 cells
# Experiment: MTT cell viability
# Assay type: cell-based, human
# Settings: MTT assay, 48 h, studied concentration range 100–0.01 μM
# Method in brief: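 Seeding in DMEM with 10% FBS was 8000 cells/well for MCF-7 and MDA-MB-468 and 5000 cells/well for HEK 293. Cells were held 24 h at 37 °C, 5% CO2, humidified, then exposed to test compounds at varied concentrations for 48 h. MTT reagent (5 mg/mL) was added for 2–4 h and formazan dissolved in DMSO. Absorbance was read at 570/690 nm and % survival calculated.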
smiles,measurement,value
"O=S(=O)(NN=Cc1cn(CCN2CCOCC2)c2ccccc12)c1ccc(Cl)cc1 [Compound 5f, 4-Chloro-N′-((1-(2-morpholinoethyl)-1H-indol-3-yl)methylene)benzenesulfonohydrazide]",toxicity against HEK 293 noncancerous cells,biocompatible; also recorded: nontoxic
